Apaf1 activ: human Apaf-1 activation | hit rate 0.31% among 330,000 | activity change, negative = activation, % at 20 µM | O14727 | Apaf-1 apoptosome caspase-3 activation, DEVD-Rh110 fluorescence; active compounds read low | AID 489031;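 active means activity change at or below -40% at 20 µM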
Target sequence (O14727 whole entry, looked up): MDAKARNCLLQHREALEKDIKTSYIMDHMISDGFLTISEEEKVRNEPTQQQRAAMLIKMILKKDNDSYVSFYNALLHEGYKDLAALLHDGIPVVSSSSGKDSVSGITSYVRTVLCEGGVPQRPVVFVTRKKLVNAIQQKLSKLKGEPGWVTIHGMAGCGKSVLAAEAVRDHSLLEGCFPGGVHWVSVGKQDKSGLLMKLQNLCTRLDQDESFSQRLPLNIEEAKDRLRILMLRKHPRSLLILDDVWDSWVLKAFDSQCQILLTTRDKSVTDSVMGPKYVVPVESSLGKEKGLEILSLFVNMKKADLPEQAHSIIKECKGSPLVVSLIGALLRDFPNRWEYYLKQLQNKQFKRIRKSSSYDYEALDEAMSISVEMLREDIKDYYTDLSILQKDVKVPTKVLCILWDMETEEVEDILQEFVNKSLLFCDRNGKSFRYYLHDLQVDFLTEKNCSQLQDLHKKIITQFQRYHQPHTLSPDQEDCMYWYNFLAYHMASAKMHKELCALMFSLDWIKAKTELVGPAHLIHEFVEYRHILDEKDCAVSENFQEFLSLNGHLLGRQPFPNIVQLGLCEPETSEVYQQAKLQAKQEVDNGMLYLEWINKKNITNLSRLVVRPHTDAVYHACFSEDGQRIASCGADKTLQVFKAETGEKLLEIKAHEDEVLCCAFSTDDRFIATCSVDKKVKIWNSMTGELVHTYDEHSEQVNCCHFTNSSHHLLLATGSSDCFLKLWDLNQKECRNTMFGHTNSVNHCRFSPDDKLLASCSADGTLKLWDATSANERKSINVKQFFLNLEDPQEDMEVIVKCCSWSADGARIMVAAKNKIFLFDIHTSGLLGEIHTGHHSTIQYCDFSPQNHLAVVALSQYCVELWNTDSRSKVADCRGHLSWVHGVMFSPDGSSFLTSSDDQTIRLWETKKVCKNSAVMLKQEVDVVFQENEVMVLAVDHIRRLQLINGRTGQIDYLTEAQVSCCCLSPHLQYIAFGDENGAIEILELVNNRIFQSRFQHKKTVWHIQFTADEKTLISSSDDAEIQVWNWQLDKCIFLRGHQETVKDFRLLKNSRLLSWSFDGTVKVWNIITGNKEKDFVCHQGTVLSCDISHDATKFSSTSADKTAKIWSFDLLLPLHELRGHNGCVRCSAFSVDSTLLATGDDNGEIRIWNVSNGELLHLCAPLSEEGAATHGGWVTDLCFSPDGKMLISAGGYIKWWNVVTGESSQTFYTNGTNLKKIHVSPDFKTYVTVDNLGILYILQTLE
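Material: biochemical Apaf-1 apoptosome reconstitution; Medium: 20 mM HEPES buffer, pH 7.5, containing CHAPS and BSA; Reagent: dATP, cytochrome c, and (Z-DEVD)2-Rh110 caspase-3 substrate; Times: 30 min preincubation, 50 min reaction, room temperature; Signal: Rh110 fluorescence, excitation 480 nm, emission 540 nm; Measure: Caspase-3 activity via Apaf-1.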
Rh110 interf act: Rh110 signal interference in Apaf-1 activator counter-screen; shares compounds with Apaf1 activ; Rh110 fluorescence interference, quenched caspase reaction, Ex480/Em540; fluorescence interference (activity change), % at 20 µM, hits read low; 980 tested, under 10 active; AID 504616;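 active means mean activity change at or below -40% when tested at 20 µM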
Apaf-1 act conf2: Apaf-1 (human) activation, single-dose confirmed; shares compounds with Apaf1 activ; reconstituted apoptosome caspase-3 activity, DEVD-Rh110 fluorescence; active compounds read low; activity change, negative = activation, % at 20 µM; hit rate 5% among 980; AID 504617;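 active means mean activity change at or below -40%, meaning activation of 40% or more, at 20 µM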
Active calls of the source: *; / = no result given; + = active, no number. Not all results are given here.

SMILES	Apaf1 activ	Rh110 interf act	Apaf-1 act conf2
O=C(c1cccc(S(=O)(=O)N2CCN(c3ccc(F)cc3)CC2)c1)N1CCCCCCC1	42	/	/
CN(C(=O)COC(=O)c1cc(S(=O)(=O)N2CCOCC2)c(Cl)cc1Cl)C1CCS(=O)(=O)C1 (centres undefined)	-156*	-3	7
O=C1C(NS(=O)(=O)c2cccs2)=C(N2CCN(c3cccc(C(F)(F)F)c3)CC2)C(=O)c2ccccc21	48	/	/
CCc1ccc(S(=O)(=O)/N=C2\C=CC(=O)c3ccccc32)cc1	55	/	/
CC1CCN(CCc2nc3cc(NC(=O)COc4ccccc4)ccc3n2C)CC1	52	/	/
S=C(Nc1ccc(N2CCOCC2)cc1)Nc1ccc2nc(-c3ccco3)c(-c3ccco3)nc2c1	41	/	/
CCN(CC)CCNC(=O)c1ccc(NC(=O)c2cn(-c3ccc(F)cc3)nc2-c2cccc(OC)c2)cc1	45	/	/
c1ccc(-c2nc(C3CCCCC3)no2)cc1	-154*	3	0
CCOc1cc(/C=C/c2nc3cc(C)c(C)cc3s2)ccc1OCC(=O)N1CCOCC1	45	/	/
CC(C)(C)C(=O)[C@@H]1[C@@H]2C(=O)N(C3CCCCC3)C(=O)[C@@H]2[C@H]2c3ccccc3C=CN12	64	/	/
COc1ccc(C(=O)Nc2ccc(C(=O)c3ccccc3)cc2)cc1	-385*	-2	2
CCc1ccc(Nc2n[n+](-c3ccccc3)c(-c3c(Cl)cccc3Cl)s2)cc1	44	/	/
COCc1cc(=O)oc2cc(NC(=O)c3ccc(C(C)(C)C)cc3)ccc12	-64*	0	7
Cc1ccc(NC(=O)C2CCN(C(=O)[C@@H]3Cc4ccccc4CN3)CC2)c(C)c1	-72*	-4	9
CN(C)c1ccc(NC2=C(Cl)C(=O)c3ccccc3C2=O)cc1	43	/	/
COc1ccccc1C(=O)Nc1ccc(Oc2nnc(-c3ccc(C)cc3)c3ccccc23)cc1	40	/	/
O=C(NCc1nnc(SCC(=O)N2CCCCCC2)o1)c1ccccc1F	-251*	8	13
O=C(COC(=O)c1ccccc1)NCC1CCCO1 (centres undefined)	56	/	/
CC1(C)Cc2c(sc3nc(N/N=C/c4ccccc4)[nH]c(=O)c23)CO1	-236*	4	12
O=C(Nc1ccccc1)c1ccc2nc(-c3ccco3)c(-c3ccco3)nc2c1	60	/	/
CC(=O)C1=C(C)OC2(O)c3ccccc3C(=O)C12O (centres undefined)	93	/	/
COc1ccc(Nc2ccc3c(c2)=NC2(CCCCC2)[N+]=3[O-])cc1	80	/	/
CCc1ccccc1NC(=O)COC(=O)c1cccs1	-104*	12	9
Nc1ccc2nn(-c3ccc(F)cc3)nc2c1	88	/	/
COc1cccc(-c2sc3ccc(OC)cc3c2-c2ccc(OCCN3CCCC3)cc2)c1	70	/	/
SMILES	Apaf1 activ	Rh110 interf act	Apaf-1 act conf2
O=C(CCCC(=O)OCC(Cl)=C(Cl)Cl)Nc1ccccc1F	-61*	-2	4
O=C(O)CCCN1C(=O)/C(=C/c2ccc(-c3nc4ccccc4s3)o2)SC1=S	-406*	11	-23
CN1CCN(CCCNC(=O)c2cc3c(-c4ccc(Cl)cc4)nn(C)c3s2)CC1	43	/	/
O=C1Cc2cc([N+](=O)[O-])ccc2N1c1c(Cl)cccc1Cl	43	/	/
CC1(C)S[C@@H]2[C@H](NC(=O)[C@H](N)c3ccccc3)C(=O)N2[C@H]1C(=O)O	-2	/	/
C#CCOCCOCCOCCNc1nc(N2CCN(C(=O)[C@H]([C@@H](C)CC)n3cc([C@@H](N)CC(C)C)nn3)CC2)nc(N2CCN(C(=O)[C@H](Cc3cc4ccccc4[nH]3)n3cc([C@@H](N)CC(C)C)nn3)CC2)n1	58	/	/
CCOC(CNc1ncnc2c1cnn2C)OCC	-143*	0	6
O=C(NCc1ccc2c(c1)OCO2)c1cc(-c2ccccc2)c(N2CCOCC2)s1	-287*	8	22
Cc1ccc(-n2nnnc2SCC(=O)N2CCNC2=O)cc1C	-448*	9	9
Cc1cc(C)c2sc(N(CCN(C)C)C(=O)CCS(=O)(=O)c3ccccc3)nc2c1	53	/	/
Cn1nc(-c2ccc(Cl)cc2)c2cc(C(=O)NCCCN3CCCC3)sc21	49	/	/
CCOC(=O)N1CCC(NC(=O)CN2C(=O)CSc3ncccc32)CC1	63	/	/
O=C(CCc1ccccc1)NNc1cc(N2CCCCC2)nc(N2CCCCC2)n1	60	/	/
O=C(c1ccc(S(=O)(=O)N2CCCC2)cc1)N(c1ccc(F)cc1)C1C=CS(=O)(=O)C1 (centres undefined)	-314*	3	11
CCN1CCN(c2ccc(S(=O)(=O)N3CCOCC3)cc2NC(=O)CC(C)C)CC1	50	/	/
Cc1ccc(NC2=C(N3CCCCC3)C(=O)c3ccccc3C2=O)cc1	81	/	/
COC(=O)CCC(=O)OC1(C)C(=O)C=C2C=C(C3CC3)N(CC3CC3)C=C2C1=O (centres undefined)	57	/	/
O=c1cc(-c2cccc([N+](=O)[O-])c2)[nH][nH]1	68	/	/
Nc1ccc(Oc2ncccn2)cc1	44	/	/
CCOc1cc(C)c(S(=O)(=O)Nc2ccc(Cl)cn2)cc1C	-40*	5	14
CC(=O)N(C)c1ccc(N=Cc2cc3c(cc2[N+](=O)[O-])OCO3)cc1	65	/	/
CC(C)[n+]1ccn(C2=C([O-])c3ccccc3C(=O)/C2=N\S(=O)(=O)c2ccccc2)c1	46	/	/
O=C(CN(Cc1cccs1)C(=O)CNS(=O)(=O)c1ccc(Cl)cc1)NCC1CCCO1 (centres undefined)	-292*	1	9
CS(=O)c1nc(-c2ccc(Br)cc2)cc(-c2ccccc2)c1C#N (centres undefined)	55	/	/
O=C(Cn1nc(-c2ccccc2Cl)ccc1=O)Nc1ccccc1-c1ccccc1	56	/	/
CCn1c(=O)c2cc(C(=O)N(C)c3cc(C)ccc3OC)sc2c2ccccc21	53	/	/
CCCCCCSc1ccc(-c2nc3cnccn3c2NCCCC)cc1	56	/	/
O=C(Nc1ccnn1C1CCN(C/C=C/c2ccccc2)CC1)c1ccccc1Cl	-61*	/	/
CCN(CC)C1=CC2=CC(=C(C#N)C#N)CCC2CC1 (centres undefined)	-141*	+	-77*
CCOC(=O)c1ccc(NC(=S)NC(=O)c2nn(CC)cc2Br)cc1	-51*	0	11

Bioassay records (PubChem BioAssay)
